Beta cell apopt = inhibitors of cytokine-induced beta cell apoptosis, primary screen, luminescence; INS-1E cytokine-induced death, ATP luminescence, 48 h; percent of positive-control rescue, neutral wells zero; protection from apoptosis, % (no concentration beside the values); hit rate 0.8% among 300,000;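 active = Every replicate reaches about 75%, or at least half do and their mean reaches it too, limit read from the data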;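 note: higher means more ATP so stronger rescue from cytokine killing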
TMEM16A inh = TMEM16A chloride channel inhibitors, primary screen, cell-based, HTS; Anoctamin-1 (Mus musculus), Q8BHY3; HEK293 TMEM16A/YFP iodide influx fluorescence, ionomycin; normalized B-score (activity score, 25-100; higher = stronger inhibition) at 10 µM; hit rate 1.2% among 310,000;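 active = ratio plate-corrected score three or more library SD toward inhibition, starting fluorescence score within five deviations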;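 note: score derived from kinetic fluorescence span divided by baseline fluorescence per well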
Target sequence (Q8BHY3 whole entry, looked up): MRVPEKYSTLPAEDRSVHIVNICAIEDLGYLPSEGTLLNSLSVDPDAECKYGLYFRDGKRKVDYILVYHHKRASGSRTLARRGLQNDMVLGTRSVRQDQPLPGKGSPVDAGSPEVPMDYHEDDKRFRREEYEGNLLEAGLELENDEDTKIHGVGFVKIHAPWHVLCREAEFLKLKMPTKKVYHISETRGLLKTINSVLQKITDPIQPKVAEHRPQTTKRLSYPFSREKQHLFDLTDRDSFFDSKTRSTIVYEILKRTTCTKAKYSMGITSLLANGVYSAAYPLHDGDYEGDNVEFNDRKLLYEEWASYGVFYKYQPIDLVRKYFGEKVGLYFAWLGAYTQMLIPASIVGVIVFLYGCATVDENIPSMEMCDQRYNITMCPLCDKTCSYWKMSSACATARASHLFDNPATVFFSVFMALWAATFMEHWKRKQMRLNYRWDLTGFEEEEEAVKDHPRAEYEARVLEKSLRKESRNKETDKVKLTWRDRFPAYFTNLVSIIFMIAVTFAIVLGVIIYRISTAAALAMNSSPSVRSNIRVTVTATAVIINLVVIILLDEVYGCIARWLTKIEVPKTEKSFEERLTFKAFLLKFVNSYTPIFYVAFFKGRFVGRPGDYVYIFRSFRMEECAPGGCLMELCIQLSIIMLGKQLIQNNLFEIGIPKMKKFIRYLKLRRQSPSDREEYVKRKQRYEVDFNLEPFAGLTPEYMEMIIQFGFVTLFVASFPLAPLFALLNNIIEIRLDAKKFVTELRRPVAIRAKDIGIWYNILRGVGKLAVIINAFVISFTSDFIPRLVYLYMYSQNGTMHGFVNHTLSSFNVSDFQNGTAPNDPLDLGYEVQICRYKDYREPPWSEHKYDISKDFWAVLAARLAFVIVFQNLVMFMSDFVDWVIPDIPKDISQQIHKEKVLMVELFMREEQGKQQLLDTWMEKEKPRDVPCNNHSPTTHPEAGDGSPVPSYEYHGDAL
MC4R barr agon = MC4R agonists recruiting beta-arrestin, primary screen, cell-based, luminescence, agonist arm of biased-ligand search | Melanocortin receptor 4 (Homo sapiens), P32245 | U2OS MC4R beta-arrestin complementation; percent of melanotan II response, DMSO zero | activation, % at 8.9 µM | hit rate 0.98% among 360,000;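 active = activation above a per-plate cutoff, the mean activation of sample wells on that plate plus 3 SD, cut at about 8% in these data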
ANO1 activ = TMEM16A chloride channel activators or potentiators, primary screen, cell-based, HTS | Anoctamin-1 (Mus musculus), Q8BHY3 | HEK293 TMEM16A/YFP-H148Q/I152L, iodide quench fluorescence; hits give low values | B-score at 10 µM | hit rate 0.3% among 340,000 | AID 623877, 2012;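 active = fluorescence-ratio B-score plate-corrected deviation score at least 3 library SD below zero, with starting fluorescence score within 5 deviations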;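 note: channel opened by trigger with iodide after compound preincubation; score built on the fluorescence ratio of max minus min over baseline; more negative score means more quench and so TMEM16A activation or potentiation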
MC4R antag cAMP = MC4R antagonists of cAMP signaling, primary screen, cell-based, TR-FRET, antagonist arm of biased-ligand search | Melanocortin receptor 4 (Homo sapiens), P32245 | MC4R-expressing cells, MTII-stimulated cAMP, LANCE TR-FRET | inhibition, % at 6.5 µM | hit rate 0.48% among 360,000 | AID 540295, 2011;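 active = inhibition above its plate's cutoff, the mean of tested wells on that plate plus 3 SD, cut at about 29% in these data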
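Assay system: U2OS cells stably expressing human melanocortin 4 receptor (MC4R) / Dosing: 6.5 µM / Timing: compound 30 min, challenge 1 h, detection 1 h / Measured by: Eu-cAMP/anti-cAMP TR-FRET, emission 671 nm / Replicates: singlicate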
CSC inhib = cancer stem cell viability inhibitors, primary screen, luminescence; hit rate 1.1% among 300,000; AID 2717, 2010; cancer stem cell-like cells viability; inhibition, % at 7.5 µM; in the data active = inhibition above about 75%; tested in HMLE shEcad cells
MC4R barr conf = MC4R beta-arrestin agonists, retest, confirmation, cell-based, luminescence, U2OS; shares compounds with MC4R barr agon; U2OS MC4R beta-arrestin recruitment; scaled DMSO 0%, Melanotan II 100%; activation, % at 8.9 µM; hit rate 31% among 2,400; AID 602192, 2012;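 active = mean activation across replicates above the hit cutoff set in the earlier primary screen, cut at about 8% in these data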
MOR-DOR barr ag = agonists of MOR-DOR heterodimerization, counter-screen for MC4R biased agonist project, cell-based, luminescence | shares compounds with MC4R barr agon | U2OS PathHunter beta-arrestin, beta-gal luminescence; percent of deltorphin B response, DMSO zero | activation, % at 9.2 µM | hit rate 5.8% among 2,400 | AID 602194, 2012;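 active = mean activation across replicates exceeds the hit threshold derived in the earlier primary screen, cut at about 18% in these data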
A number is an active result; – = inactive; · = no result given. Rows were chosen to be rich in hits. Some 3.8% of all compounds tested hit in one or more screens of this group.

SMILES | Beta cell apopt | TMEM16A inh | MC4R barr agon | ANO1 activ | MC4R antag cAMP | CSC inhib | MC4R barr conf | MOR-DOR barr ag
CC(C)Cc1cc(C(=O)N2N=C(C(F)F)CC2(O)C(F)F)c2ccccc2n1 (centres undefined) | – | – | – | – | – | – | · | ·
NC(=O)c1ccsc1NC(=O)c1ccc([N+](=O)[O-])o1 | – | · | – | – | – | – | · | ·
CCOc1ccc(NC(C)=O)cc1N | – | · | – | – | – | – | · | ·
c1ccc(-c2onc(-c3ccco3)c2-c2ccc3c(c2)OCO3)cc1 | – | – | 10.0 | – | – | · | – | –
CC(C)N(C(=O)CN1CCN(C(=O)C2COc3ccccc3O2)CC1)C(C)C (centres undefined) | – | · | – | – | – | – | · | ·
Cc1cc(C)c2nc(-c3ccccn3)cc(C(=O)Nc3cc(C)on3)c2c1 | – | – | 16 | – | – | – | – | –
COc1cc(NC(=O)c2ccc(-c3ccc(F)c(F)c3)c3ccoc23)cc(OC)c1OC | · | · | 13.7 | · | – | · | – | –
Cn1cc(S(=O)(=O)N2CCCC2)cc1C(=O)NCc1ccccc1Cl | – | – | – | – | – | – | · | ·
O=C(COC(=O)/C=C/c1cccs1)Nc1ccc2ccccc2c1 | – | – | 16 | – | – | – | – | –
Cc1cc(/C=C2/NC(=O)N(Cc3ccccc3F)C2=O)c(C)n1-c1ccccn1 | – | – | – | – | – | – | · | ·
COc1ccc(C(=O)Nc2cccc(-c3cc4ccccc4oc3=O)c2)cc1[N+](=O)[O-] | – | – | 13 | – | – | – | – | –
S=C(NCc1ccccc1)N1CCN(C(=S)NCc2ccccc2)CC1 | – | · | – | – | – | – | · | ·
CC(C)(C)CNC(=O)c1cccc2c1C(=O)c1ccc(-c3cc4ccccc4o3)cc1S2(=O)=O | – | · | – | – | – | · | · | ·
CCN(CC)CCN(C(=O)CCS(=O)(=O)c1ccccc1)c1nc2c(C)cc(C)cc2s1 | – | – | 12.0 | – | – | – | – | –
CSc1ccc(CN2CCC2(C)C(=O)NC2CCN(Cc3ccccc3)CC2)cc1 (centres undefined) | · | · | – | · | – | · | · | ·
CC(=O)Nc1ccc(NC(=O)C(C)OC(=O)c2ccc3c(c2)OCCO3)cc1 (centres undefined) | – | – | – | – | – | – | · | ·
Cc1ccc(CSc2nnc(-c3ccc4c(c3)OCO4)o2)cc1 | – | – | – | – | – | – | · | ·
Cc1ccc(NC(=O)C(=O)NCCOc2ccccc2Cl)cc1 | – | – | 12 | – | – | – | 9.8 | –
CCNC(=O)C1(C)CCN(C(=O)c2ccc3ccccc3c2)C1 (centres undefined) | · | · | – | · | – | · | · | ·
Cc1ccsc1-c1nc(-c2ccccc2)c(-c2ccccc2)[nH]1 | – | – | 10 | – | – | – | 11 | –
O=C1CC(c2ccsc2)c2ccc3ccccc3c2N1 (centres undefined) | – | – | – | – | – | – | · | ·
O=[N+]([O-])c1cccc(-c2nc(-c3cccs3)c(-c3cccs3)[nH]2)c1 | – | – | – | – | – | · | · | ·
COc1ccc(CCN2CC(C(=O)OCC(=O)c3c(N)n(CC(C)C)c(=O)n(C)c3=O)CC2=O)cc1OC (centres undefined) | · | · | – | · | – | · | · | ·
O=C(NC(=S)Nc1ccccc1Br)c1ccc2c(c1)OCO2 | – | – | 11.1 | – | – | – | – | –
N=c1n(CCN2CCCCC2)c2ccccc2n1CC(=O)c1cccc([N+](=O)[O-])c1 | – | – | 11.2 | – | – | – | – | ·
SMILES | Beta cell apopt | TMEM16A inh | MC4R barr agon | ANO1 activ | MC4R antag cAMP | CSC inhib | MC4R barr conf | MOR-DOR barr ag
COc1cc(NC(=O)c2ccc3c(c2)OCO3)c2ncccc2c1 | – | – | 10.5 | – | – | – | – | –
CC(=O)Nc1cc2oc3ccccc3c2cc1[N+](=O)[O-] | · | · | – | · | – | · | · | ·
Cc1ccc(NC(=O)c2ccc(OC(=O)CCN3C(=O)c4ccccc4C3=O)cc2)cc1 | – | – | 12 | – | – | – | – | –
Cc1ccc(NC(=S)N/N=C/c2ccc(Cl)c([N+](=O)[O-])c2)cc1 | – | – | 20.8 | – | – | – | – | –
NNC(=O)c1ccc(COc2ccc3ccccc3c2)o1 | – | – | – | – | – | – | · | ·
Cc1ccc(CNC(=O)c2ccc3c(=O)c(O)c(-c4ccc(C)cc4)[nH]c3c2)cc1 | – | – | 13.0 | – | – | – | – | –
CC(=O)C[C@@H](O)CC(=O)[C@@H]1OC(=O)[C@H](C)CCCCc2ccccc21 | · | · | – | · | – | · | · | ·
CCOC(=O)C1CCCN(C(=O)CCc2nc3sc4c(c3c(=O)[nH]2)CCCC4)C1 (centres undefined) | – | · | – | – | – | · | · | ·
Cc1ccc(C)c(OCCn2cc(/C=C(\C#N)C(=O)NCc3ccco3)c3ccccc32)c1 | · | – | 11 | – | – | – | 12 | –
C/C(=N/NC(=O)C1COc2ccccc2O1)c1ccc(Br)s1 (centres undefined) | · | – | 13 | – | – | – | – | –
O=C(NC(=S)NCC1CCCO1)C(c1ccccc1)c1ccccc1 (centres undefined) | – | – | 13 | – | – | – | – | –
CCc1nc2c(OCCn3cccc3)cccn2c1N(C)C(=O)c1ccccc1F | · | · | – | · | – | · | · | ·
CCOc1ccccc1-c1nc(-c2ccc(NC(=O)Cc3ccc(OC)cc3)cc2)no1 | – | – | 21.1 | – | – | – | 25.0 | 20.6
CC1Cc2ccccc2N1C(=O)CN1CCN(Cc2ccccc2)CC1 (centres undefined) | · | – | – | · | – | · | · | ·
O=c1c2cc(Cl)ccc2[nH]c(=S)n1Cc1cccs1 | – | – | 10 | – | – | – | – | –
O=C(Nc1ccc(Cl)cc1)NC1CCCC1Cc1ccco1 (centres undefined) | – | – | – | – | – | – | · | ·
Cc1ccc(C(=O)Nc2c(C)cc(-c3ccc(Cl)cc3)oc2=O)cc1 | – | – | 19 | – | – | – | – | –
COc1cc(-c2nnc3sc(-c4cccs4)nn23)cc(OC)c1OC | – | – | 15 | – | – | – | – | –
COc1ccc(CNC(=O)N2[C@H]3CC[C@@H]2C=C(c2ccc(F)cc2OCc2ccccc2)C3)cc1OC | · | · | – | · | – | · | · | ·
